Values after ≈ are worked out from the molar mass of the structure shown.
How the values were obtained:
Pseudomonas aeruginosa [1] = assay: Antibacterial activity against Pseudomonas aeruginosa ATCC 27853 after 24 hrs by two-fold serial dilution method; format: functional; settings: ATCC 27853, 24 h
Summary of the method: (§1)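 MIC taken as the lowest concentration giving complete growth inhibition, by standard two-fold serial dilution in 96-well plates following NCCLS. Stocks in DMSO, diluted in Mueller–Hinton broth. Inoculum adjusted with sterile saline to 1 × 10⁵ CFU. DMSO with inoculum and no drug served as solvent control. Growth read visually and spectrophotometrically, in triplicate.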

Staphylococcus aureus [2] = assay: Antibacterial activity against methicillin-resistant Staphylococcus aureus N315 after 24 hrs by two-fold serial dilution method; format: functional; settings: N315, 24 h
Escherichia coli [3] = assay: Antibacterial activity against Escherichia coli JM109 after 24 hrs by two-fold serial dilution method; format: functional; settings: JM109, 24 h
Escherichia coli [4] = assay: Potentiation of norfloxacin-induced antibacterial activity against Escherichia coli JM109 at 2 times MIC after 24 hrs by two-fold serial dilution method; format: functional
Saccharomyces cerevisiae [5] = assay: Antifungal activity against Saccharomyces cerevisiae after 24 hrs by two-fold serial dilution method; format: functional
Summary of the method: (§2)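 Spore suspension in sterile distilled water from one-day-old cultures on Sabouraud agar, final 1–5 × 10³ spore mL⁻¹. Compound stocks diluted in sterile RPMI 1640 as two-fold serial dilutions in microdilution plates. MIC is the lowest concentration completely inhibiting growth. Growth monitored visually and spectrophotometrically, in triplicate.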

Salmonella typhi [6] = assay: Potentiation of norfloxacin-induced antibacterial activity against Bacillus typhi at 4 times MIC after 24 hrs by two-fold serial dilution method; format: functional, Salmonella enterica subsp. enterica serovar Typhi
Aspergillus flavus [7] = assay: Potentiation of fluconazole-induced antifungal activity against Aspergillus flavus at 4 times MIC after 24 hrs by two-fold serial dilution method; format: functional
Cyberlindnera jadinii [8] = assay: Antifungal activity against Candida utilis after 24 hrs by two-fold serial dilution method; format: functional; settings: Williopsis jadinii; summary of the method: as §2
Candida albicans [9] = assay: Potentiation of fluconazole-induced antifungal activity against Candida albicans ATCC 76615 at 4 times MIC after 24 hrs by two-fold serial dilution method; format: functional
Staphylococcus aureus [10] = assay: Potentiation of chloromycin-induced antibacterial activity against Staphylococcus aureus ATCC 6538 at MIC after 24 hrs by two-fold serial dilution method; format: functional
Bacillus subtilis [11] = assay: Potentiation of chloromycin-induced antibacterial activity against Bacillus subtilis ATCC 21216 at 4 times MIC after 24 hrs by two-fold serial dilution method; format: functional
Salmonella typhi [12] = assay: Potentiation of chloromycin-induced antibacterial activity against Bacillus typhi at 4 times MIC after 24 hrs by two-fold serial dilution method; format: functional, Salmonella enterica subsp. enterica serovar Typhi
Staphylococcus aureus [13] = assay: Antibacterial activity against Staphylococcus aureus ATCC 6538 after 24 hrs by two-fold serial dilution method; format: functional; settings: ATCC 6538, 24 h
Escherichia coli [14] = assay: Potentiation of chloromycin-induced antibacterial activity against Escherichia coli JM109 at MIC after 24 hrs by two-fold serial dilution method; format: functional
Saccharomyces cerevisiae [15] = assay: Potentiation of fluconazole-induced antifungal activity against Saccharomyces cerevisiae at 4 times MIC after 24 hrs by two-fold serial dilution method; format: functional
Micrococcus luteus [16] = assay: Antibacterial activity against Micrococcus luteus ATCC 4698 after 24 hrs by two-fold serial dilution method; format: functional; settings: ATCC 4698, 24 h; summary of the method: as §1
Candida [17] = assay: Potentiation of fluconazole-induced antifungal activity against Candida mycoderma at 4 times MIC after 24 hrs by two-fold serial dilution method; format: functional
Salmonella typhi [18] = assay: Antibacterial activity against Bacillus typhi after 24 hrs by two-fold serial dilution method; format: functional, Salmonella enterica subsp. enterica serovar Typhi; settings: Salmonella enterica
Summary of the method: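 Two-fold serial dilution in 96-well plates following NCCLS; compounds dissolved in DMSO as stocks, then diluted in Mueller-Hinton broth; bacterial suspension adjusted with sterile saline to 1 × 10⁵ CFU; MIC taken as lowest concentration completely inhibiting growth, monitored visually and spectrophotometrically; DMSO-plus-inoculum well as solvent control; triplicate.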

Cyberlindnera jadinii [19] = assay: Potentiation of fluconazole-induced antifungal activity against Candida utilis at 8 times MIC after 24 hrs by two-fold serial dilution method; format: functional
Bacillus [20] = assay: Potentiation of chloromycin-induced antibacterial activity against Bacillus proteus ATCC 13315 at 2 times MIC after 24 hrs by two-fold serial dilution method; format: functional
Pseudomonas aeruginosa [21] = assay: Potentiation of chloromycin-induced antibacterial activity against Pseudomonas aeruginosa ATCC 27853 at 2 times MIC after 24 hrs by two-fold serial dilution method; format: functional
Pseudomonas aeruginosa [22] = assay: Potentiation of norfloxacin-induced antibacterial activity against Pseudomonas aeruginosa ATCC 27853 at 2 times MIC after 24 hrs by two-fold serial dilution method; format: functional
Candida albicans [23] = assay: Antifungal activity against Candida albicans ATCC 76615 after 24 hrs by two-fold serial dilution method; format: functional; settings: ATCC 76615, 24 h; summary of the method: as §2
Micrococcus luteus [24] = assay: Potentiation of chloromycin-induced antibacterial activity against Micrococcus luteus ATCC 4698 at 2 times MIC after 24 hrs by two-fold serial dilution method; format: functional
Bacillus [25] = assay: Antibacterial activity against Bacillus proteus ATCC 13315 after 24 hrs by two-fold serial dilution method; format: functional; settings: ATCC 13315, 24 h; summary of the method: as §1
Bacillus [26] = assay: Potentiation of norfloxacin-induced antibacterial activity against Bacillus proteus ATCC 13315 at 2 times MIC after 24 hrs by two-fold serial dilution method; format: functional
Bacillus subtilis [27] = assay: Potentiation of norfloxacin-induced antibacterial activity against Bacillus subtilis ATCC 21216 at 2 times MIC after 24 hrs by two-fold serial dilution method; format: functional
Staphylococcus aureus [28] = assay: Potentiation of norfloxacin-induced antibacterial activity against Staphylococcus aureus ATCC 6538 at MIC after 24 hrs by two-fold serial dilution method; format: functional
Micrococcus luteus [29] = assay: Potentiation of norfloxacin-induced antibacterial activity against Micrococcus luteus ATCC 4698 at 2 times MIC after 24 hrs by two-fold serial dilution method; format: functional
Aspergillus flavus [30] = assay: Antifungal activity against Aspergillus flavus after 24 hrs by two-fold serial dilution method; format: functional; summary of the method: as §2
Candida [31] = assay: Antifungal activity against Candida mycoderma after 24 hrs by two-fold serial dilution method; format: functional; summary of the method: as §2
Bacillus subtilis [32] = assay: Antibacterial activity against Bacillus subtilis ATCC 21216 after 24 hrs by two-fold serial dilution method; format: functional; settings: ATCC 21216, 24 h; summary of the method: as §1
Staphylococcus aureus [33] = assay: Ratio of chloromycin MIC to compound MIC for Staphylococcus aureus ATCC 6538; format: functional
Staphylococcus aureus [34] = assay: Ratio of norfloxacin MIC to compound MIC for Staphylococcus aureus ATCC 6538; format: functional
Pseudomonas aeruginosa [35] = assay: Ratio of chloromycin MIC to compound MIC for Pseudomonas aeruginosa ATCC 27853; format: functional
Saccharomyces cerevisiae [36] = assay: Ratio of fluconazole MIC to compound MIC for Saccharomyces cerevisiae; format: functional
Candida [37] = assay: Ratio of fluconazole MIC to compound MIC for Candida mycoderma; format: functional
Escherichia coli [38] = assay: Ratio of chloromycin MIC to compound MIC for Escherichia coli JM109; format: functional

SMILES: Fc1ccc(CN(Cc2nc3ccccc3[nH]2)c2cc(C(F)(F)F)cc(C(F)(F)F)c2)c(F)c1
- MIC (Pseudomonas aeruginosa [1]): 16 µg/mL (≈ 33 µM)
- MIC (Staphylococcus aureus [2]): 32 µg/mL (≈ 65.9 µM)
- MIC (Escherichia coli [3]): 16 µg/mL (≈ 33 µM)
- fractional inhibitory concentration index (FICI) (Escherichia coli [4]): 0.375
- MIC (Saccharomyces cerevisiae [5]): 16 µg/mL (≈ 33 µM)
- fractional inhibitory concentration index (FICI) (Salmonella typhi [6]): 0.25
- fractional inhibitory concentration index (FICI) (Aspergillus flavus [7]): 0.375
- MIC (Cyberlindnera jadinii [8]): 32 µg/mL (≈ 65.9 µM)
- fractional inhibitory concentration index (FICI) (Candida albicans [9]): 0.25
- fractional inhibitory concentration index (FICI) (Staphylococcus aureus [10]): 0.25
- fractional inhibitory concentration index (FICI) (Bacillus subtilis [11]): 0.375
- fractional inhibitory concentration index (FICI) (Salmonella typhi [12]): 0.25
- MIC (Staphylococcus aureus [13]): 8 µg/mL (≈ 16.5 µM)
- fractional inhibitory concentration index (FICI) (Escherichia coli [14]): 0.25
- fractional inhibitory concentration index (FICI) (Saccharomyces cerevisiae [15]): 0.375
- MIC (Micrococcus luteus [16]): 8 µg/mL (≈ 16.5 µM)
- fractional inhibitory concentration index (FICI) (Candida [17]): 0.25
- MIC (Salmonella typhi [18]): 32 µg/mL (≈ 65.9 µM)
- fractional inhibitory concentration index (FICI) (Cyberlindnera jadinii [19]): 0.5
- fractional inhibitory concentration index (FICI) (Bacillus [20]): 0.25
- fractional inhibitory concentration index (FICI) (Pseudomonas aeruginosa [21]): 0.25
- fractional inhibitory concentration index (FICI) (Pseudomonas aeruginosa [22]): 0.375
- MIC (Candida albicans [23]): 16 µg/mL (≈ 33 µM)
- fractional inhibitory concentration index (FICI) (Micrococcus luteus [24]): 0.5
- MIC (Bacillus [25]): 16 µg/mL (≈ 33 µM)
- fractional inhibitory concentration index (FICI) (Bacillus [26]): 0.25
- fractional inhibitory concentration index (FICI) (Bacillus subtilis [27]): 0.25
- fractional inhibitory concentration index (FICI) (Staphylococcus aureus [28]): 0.25
- fractional inhibitory concentration index (FICI) (Micrococcus luteus [29]): 0.375
- MIC (Aspergillus flavus [30]): 16 µg/mL (≈ 33 µM)
- MIC (Candida [31]): 32 µg/mL (≈ 65.9 µM)
- MIC (Bacillus subtilis [32]): 16 µg/mL (≈ 33 µM)

SMILES: FC(F)(F)c1cc(NCc2nc3ccccc3[nH]2)cc(C(F)(F)F)c1
- MIC (Pseudomonas aeruginosa [1]): 4 µg/mL (≈ 11.1 µM)
- MIC (Staphylococcus aureus [2]): 16 µg/mL (≈ 44.5 µM)
- MIC (Escherichia coli [3]): 2 µg/mL (≈ 5.57 µM)
- MIC (Saccharomyces cerevisiae [5]): 2 µg/mL (≈ 5.57 µM)
- Ratio (Staphylococcus aureus [33]): 4
- Ratio (Staphylococcus aureus [34]): 4
- MIC (Cyberlindnera jadinii [8]): 8 µg/mL (≈ 22.3 µM)
- MIC (Staphylococcus aureus [13]): 2 µg/mL (≈ 5.57 µM)
- MIC (Micrococcus luteus [16]): 8 µg/mL (≈ 22.3 µM)
- Ratio (Pseudomonas aeruginosa [35]): 4
- MIC (Salmonella typhi [18]): 2 µg/mL (≈ 5.57 µM)
- Ratio (Saccharomyces cerevisiae [36]): 8
- MIC (Candida albicans [23]): 2 µg/mL (≈ 5.57 µM)
- Ratio (Candida [37]): 2
- MIC (Bacillus [25]): 2 µg/mL (≈ 5.57 µM)
- Ratio (Escherichia coli [38]): 8
- MIC (Aspergillus flavus [30]): 8 µg/mL (≈ 22.3 µM)
- MIC (Candida [31]): 2 µg/mL (≈ 5.57 µM)
- MIC (Bacillus subtilis [32]): 4 µg/mL (≈ 11.1 µM)

From ChEMBL document CHEMBL2390927, “Design, synthesis and antimicrobial evaluation of novel benzimidazole type of Fluconazole analogues and their synergistic effects with Chloromycin, Norfloxacin and Fluconazole” (2013)
